Drawing on ChEMBL document CHEMBL1123317, “[pGlu6,Pro9]SP6-11, a selective agonist for the substance P P-receptor subtype” (J Med Chem, 1986), this text covers Relative potency and EC50 for two molecules.

SMILES strings stand for the structures.

For assay [1], the species on record is Cavia porcellus. Description: Compound was evaluated for potency relative to neurokinin B against SP-N system (enteric nerves of Guinea pig ileum). In kind it is functional. In outline:
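Neuronal SP-N receptor of guinea pig ileum assayed after desensitizing the muscular receptor with substance P methyl ester 10⁻⁷ M (2-min preincubation). Tissue in Tyrode's solution, 95% O2-5% CO2, 34 °C; isotonic contractions; peptides at 2-3-min intervals, under 30 s contact.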

In assay [2] the test system is Cricetinae gen. sp. Description: Compound was evaluated for potency in SP-E system and relative potency was determined against Hamster urinary bladder. The assay is classed as functional, Cricetulus griseus. The method, boiled down:
(§1)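 Isolated tissue (hamster urinary bladder or rat duodenum) in 10-mL bath of Tyrode's solution gassed with 95% O2-5% CO2 at 34 °C; isotonic contraction recorded. Duodenum: peptides applied at 2-3-min intervals, contact under 30 s. Bladder: 15-30-min intervals, contact 1-3 min.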

For assay [3], the species on record is Rattus norvegicus. Nature of the assay: Compound was evaluated for potency in SP-E system and relative potency was determined against rat duodenum. The assay is classed as functional. In outline:
as §1

In assay [4] the test system is Cricetinae gen. sp. Nature of the assay: Compound was evaluated for effective dose against hamster bladder. The assay is classed as functional, Cricetulus griseus. In outline:
as §1

Assay [5] is filed under the species Rattus norvegicus. Description: Compound was evaluated for effective dose against rat duodenum. The assay is classed as functional. The method, boiled down: as §1
The species named for assay [6] is Cavia porcellus. Description: Compound was evaluated for effective dose against guinea pig ileum. The assay is classed as functional. In outline:
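Guinea pig ileum in 10-mL bath of Tyrode's solution, 95% O2-5% CO2, 34 °C, with atropine 10⁻⁶ M present (muscular SP-P receptor); isotonic contractions; peptides applied at 2-3-min intervals, contact under 30 s.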

For `CSCC[C@H](NC(=O)[C@H](CC(C)C)NC(=O)CNC(=O)[C@@H](NC(=O)[C@H](Cc1ccccc1)NC(=O)[C@H](CO)NC(=O)[C@H](CC(=O)O)NC(=O)[C@@H](NC(=O)[C@H](CCCCN)NC(=O)[C@@H](N)Cc1c[nH]cn1)[C@@H](C)O)C(C)C)C(N)=O` [NEUROKININ A], the Relative potency in the assay listed under Cavia porcellus [1] is 0.04; with Cricetinae gen. sp. [2], 1; in the assay filed under Rattus norvegicus [3] it was 0.3.

Consider `CSCC[C@H](NC(=O)[C@H](CC(C)C)NC(=O)CNC(=O)[C@@H](NC(=O)[C@H](Cc1ccccc1)NC(=O)[C@H](Cc1ccccc1)NC(=O)[C@H](CC(=O)O)NC(=O)[C@H](Cc1c[nH]cn1)NC(=O)[C@H](CCSC)NC(=O)[C@@H](N)CC(=O)O)C(C)C)C(N)=O` [NEUROKININ B], for which the EC50 was determined as 50 nM with Cricetinae gen. sp. [4], 6.5 nM in the assay listed under Rattus norvegicus [5] and 1.5 nM in the assay listed under Cavia porcellus [6]. The Relative potency in the assay listed under Cavia porcellus [1], in the assay with Cricetinae gen. sp. [2] and in the assay listed under Rattus norvegicus [3] was 1 throughout.
